Beta apoptosis = beta cell apoptosis inhibition. INS-1E cytokine-induced death, ATP luminescence, 48 h; percent of positive-control rescue, neutral wells zero. protection from apoptosis, % (concentration not given with the values). hit rate 0.8% among 300,000. AID 435005;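 active means Every replicate reaches about 75%, or at least half do and their mean reaches it too, limit read from the data; inconclusive means At least half of replicates reach the limit but their mean does not; inactive means Under half of replicates reach the limit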;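 further: 0% = cytokine-treated negative control wells and 100% = positive control rescue; higher means more ATP so stronger rescue from cytokine killing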
T cruzi inh = T. cruzi replication inhibition. T. cruzi beta-gal in NIH3T3, luminescence, 90 h. inhibition, % (test concentration not listed). hit rate 1.4% among 300,000. AID 1885;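 active means mean inhibition across valid replicates above about 55%, limit read from the data; inconclusive means mean below that limit but half or more replicates reach it; inactive means mean below it, under half of replicates reach it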;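 further: signal also drops with host cell toxicity which is not excluded here; 0% = plate median of DMSO wells and 100% = zero luminescence signal; higher percent means less beta-gal luminescence so fewer parasites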
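Test system: β-gal T. cruzi (Tulahuen C4) inside NIH/3T3 cells / Quantity: 5,000 cells/well / Measured by: luminescence from GalScreen with 0.05% NP40, read after 60 min / Medium: DMEM plus 2% FBS / Measure: parasite load inhibition, % / Reagent: Tulahuen C4 trypomastigotes, 5000/well / Schedule: co-culture of at least 90 h after 3 h attachment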
GRIN3A LBD mod = modulates the human NR3A ligand-binding domain | NR3A LBD differential scanning fluorimetry, Tm shift; 0% = protein alone, 100% = glycine-bound protein | Tm shift relative to glycine control, % at 25 µM | hit rate 2.5% among 340,000 | AID 1259313;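 active means melting temperature shift of at least 10% of the positive control shift, at one fixed dose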
CHOP inhibitor = blocks CHOP induction under ER stress; CHO-K1 CHOP-promoter luciferase, tunicamycin-induced, 15-18 h; inhibition, % at 10 µM; hit rate 3.8% among 220,000; AID 2732;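 active means compounds that reduced the stress-induced luciferase reporter signal by more than about 70% of percent inhibition, limit read from the data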;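 further: 0% = tunicamycin plus vehicle and 100% = wells without tunicamycin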
CSC inhib = cancer stem cell inhibition. cancer stem cell-like cells viability, luminescence. hit rate 1.1% among 300,000. inhibition, % at 7.5 µM. AID 2717; in the data active means inhibition above about 75%; inconclusive means no clear call, values can overlap the other calls; tested in HMLE shEcad cells
PREPL inhibitor = inhibitors of human prolyl oligopeptidase-like enzyme PREPL | recombinant PREPL, fluorescence polarization activity-based probe | AID 2751 | inhibition, % at 5.96 µM | hit rate 0.68% among 320,000 | Q4J6C6; in the data active means inhibition above about 43%;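 further: 0% = enzyme with DMSO and 100% = wells lacking enzyme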
Target sequence (Q4J6C6 whole entry, looked up): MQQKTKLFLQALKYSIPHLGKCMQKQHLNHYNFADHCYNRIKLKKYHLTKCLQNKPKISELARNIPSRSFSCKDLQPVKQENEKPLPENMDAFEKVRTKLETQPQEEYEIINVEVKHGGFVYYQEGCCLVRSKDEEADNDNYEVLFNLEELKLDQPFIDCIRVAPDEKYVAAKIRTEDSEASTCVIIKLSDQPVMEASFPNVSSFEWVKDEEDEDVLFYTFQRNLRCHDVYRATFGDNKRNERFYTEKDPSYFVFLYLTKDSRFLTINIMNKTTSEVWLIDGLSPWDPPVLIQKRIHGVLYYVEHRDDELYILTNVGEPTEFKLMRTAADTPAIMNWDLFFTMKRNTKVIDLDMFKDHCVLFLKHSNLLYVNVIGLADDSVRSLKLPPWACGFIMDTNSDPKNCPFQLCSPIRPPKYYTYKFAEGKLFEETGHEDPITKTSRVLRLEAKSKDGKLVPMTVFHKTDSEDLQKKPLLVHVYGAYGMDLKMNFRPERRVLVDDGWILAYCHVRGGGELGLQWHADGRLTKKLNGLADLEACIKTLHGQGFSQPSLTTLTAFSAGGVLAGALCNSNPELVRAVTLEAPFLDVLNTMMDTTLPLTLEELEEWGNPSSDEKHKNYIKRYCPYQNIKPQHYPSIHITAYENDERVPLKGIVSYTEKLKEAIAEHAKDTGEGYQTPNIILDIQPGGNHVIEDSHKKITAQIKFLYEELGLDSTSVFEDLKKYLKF
Active calls of the source: *; ? = inconclusive; . = not tested or not shown. A selection: hits, their analogues and other compounds. The true share with any hit is near 6.7%.

SMILES | Beta apoptosis | T cruzi inh | GRIN3A LBD mod | CHOP inhibitor | CSC inhib | PREPL inhibitor
CC(C)=CCC12Oc3cc(O)ccc3C1(O)Oc1cc(O)c([C@H]3C=C(C)CC(c4ccc(O)cc4O)[C@H]3C(=O)c3ccc(O)cc3O)c(O)c1C2=O (some centres undefined) | -1.5 | 2.5 | 68.4* | . | -10.3 | 9.8
Cc1ccc(-c2nnn(CC(=O)Nc3cccc4c3CCCC4)n2)o1 | 3.1 | -4.3 | 2.1 | 80.7* | . | 4.6
COc1ccc(NC(=O)c2ccco2)cc1N | 3.5 | 23.8 | -1.7 | 70.0* | -6.6 | 10.4
C[C@H](CO)N1C[C@H](C)[C@@H](CN(C)C(=O)Nc2ccc(C(F)(F)F)cc2)Oc2c(NC(=O)Nc3ccc4c(c3)OCO4)cccc2C1=O | -2.9 | . | 3.6 | . | 3.0 | 13.1
CCOC(=O)C1CCN(C(=O)COC(=O)/C=C/c2cccc(OC)c2OC)CC1 | -0.3 | . | 14.7* | . | 13.4 | 13.4
O=C(N/N=C/c1ccccc1)c1cccc2ccccc12 | -6.6 | 5.2 | 2.5 | . | 36.5 | -13.6
Cc1ccsc1/C=N/NC(=O)c1c[nH]c2ccccc12 | . | 4.6 | 15.1* | 12.9 | 16.5 | 27.2
Cc1cccc(C(=O)NCC(=O)Nc2ccncc2)c1 | 4.7 | -17.7 | 0.4 | . | -5.5 | 5.3
NS(=O)(=O)c1ccc(N2CCN(C(=O)c3ccco3)CC2)nc1 | 2.6 | . | -0.3 | . | 7.1 | 16.5
Cc1ccc(CN2C(=O)N/C(=C\c3ccc(-c4ccc(C(=O)O)cc4C)o3)C2=O)cc1 | 7.3 | . | 0.0 | 26.1 | 10.9 | 77.8*
O=[N+]([O-])c1cccc2ccc(/C=C/c3cccc(Br)c3)nc12 | 3.3 | 28.6 | 23.0* | 8.9 | 61.5 | 3.3
CCOc1ccc(NC(=O)CCCc2cc(-c3ccc(OCC)cc3)on2)cc1 | 3.4 | 8.1 | 3.8 | 82.6* | -20.8 | -2.2
CC1=C(C(=O)OCCC(C)C)C(c2ccc3c(c2)OCO3)NC(=O)N1 (centres undefined) | 0.0 | -4.0 | -2.8 | . | 16.1 | .
Cc1ccc(CS(=O)(=O)CC(C)(O)c2ccc(Cl)cc2)cc1 (centres undefined) | -4.7 | 25.1 | 0.6 | . | -13.2 | -14.4
O=C(Cn1c(=O)c2cccn2c2ccc(F)cc21)NCCCN1CCN(c2ccccc2F)CC1 | 0.0 | 23.1 | 13.4* | . | 1.5 | -31.8
O=C(NCc1cccnc1)c1cc(-c2ccco2)on1 | 100.8* | -11.8 | 0.7 | -3.5 | -9.2 | 4.8
C/C(=N\NC(=O)c1cccnc1)c1cc2ccccc2o1 | -4.4 | -14.1 | -10.6 | 9.4 | 0.5 | 1.1
N#CC(C(=O)Nc1ccccc1)=C1Nc2ccccc2N1 | 5.4 | -2.1 | 0.3 | 33.1 | 14.7 | 11.8
O=C(O)CSc1c(-c2ccccc2)c2cc(Cl)ccc2[nH]c1=O | -3.1 | 0.7 | -5.0 | -2.6 | 6.9 | 4.6
CCC[n+]1c2ccccc2cc2ccccc21 | 32.3 | 60.5* | 7.7 | . | 6.3 | 11.5
Cc1csc2c(=O)[nH]cnc12 | -6.9 | -11.4 | -1.0 | -2.1 | -9.1 | -5.6
C#CCOCCOCCOCCNc1nc(N2CCN(C(=O)CCCCCCCCCCNC(=O)[C@@H](CCSC)n3cc(CCO)nn3)CC2)nc(N2CCN(C(=O)CCCCCCCCCCNC(=O)[C@H]([C@@H](C)CC)n3cc(CCCCCN)nn3)CC2)n1 | 98.8* | . | 17.1* | . | -5.3 | 39.8
CC(C)OC(=O)CC1=NC(=O)CS1 | 5.6 | -3.4 | -0.4 | -13.6 | -7.3 | 6.8
O=C(COC(=O)c1ccc2c(c1[N+](=O)[O-])C(=O)c1ccccc1C2=O)NC1CC1 | 7.3 | 66.0* | 1.0 | 18.6 | 1.4 | 14.0
CCCC(O)(c1ccccc1)C(CN1CCOCC1)c1ccccc1 (centres undefined) | 1.9 | 0.6 | 0.9 | . | 0.2 | 19.4
SMILES | Beta apoptosis | T cruzi inh | GRIN3A LBD mod | CHOP inhibitor | CSC inhib | PREPL inhibitor
CC1CN(CC(O)c2ccc(Br)cc2)CCO1 (centres undefined) | . | . | -1.3 | . | . | .
CNC(C)C(=O)NC(C(=O)N1CCCC1C(=O)NNc1ccccc1)C(C)C (centres undefined) | 5.0 | . | 0.1 | . | 98.1* | 21.4
COc1ccc(CCNC(=O)COc2ncnc3cc([N+](=O)[O-])ccc23)cc1 | -0.7 | 30.5 | -0.2 | 13.6 | -17.3 | 18.6
C#CCOCCOCCOCCNc1nc(N2CCOCC2)nc(N2CCN(C(=O)[C@H](Cc3cc4ccccc4[nH]3)n3cc([C@@H](N)CC(C)C)nn3)CC2)n1 | -9.1 | -7.4 | 0.1 | 13.4 | -14.3 | 42.7
Cc1ccc(S(=O)(=O)n2c3ccc(Cl)cc3c3nc(C)sc32)cc1 | . | 30.8 | 26.6* | 35.3 | . | .
COC(=O)c1cc(C(=O)OCC(=O)c2ccc[nH]2)cc([N+](=O)[O-])c1 | 0.4 | . | -1.4 | . | -4.3 | 9.5
O=C1c2ccccc2C(=O)N1CCOc1cccc(Br)c1 | 1.5 | -5.7 | 11.1* | . | -3.4 | 1.8
O=S(=O)(N/N=C1/CCCc2ccccc21)c1ccc(Br)cc1 | 6.3 | 10.2 | -4.2 | 31.3 | 54.0 | -12.4
COc1ccc(N2CCc3c(C)nc4c(OC)cc(OC)cc4c32)c(OC)c1 | 13.9 | 58.4* | -1.3 | 48.0 | 12.2 | 48.0*
C(=C\c1nc2ccccc2[nH]1)/c1ccccc1 | 51.6 | -6.1 | 5.2 | 32.0 | 81.7* | -11.5
CCOc1c(Cl)cc(CNCC(O)c2ccccc2)cc1OC (centres undefined) | -4.9 | 49.8 | -0.8 | 7.8 | -7.6 | -3.9
OC(c1ccc(Cl)cc1)c1nccc2ccccc12 (centres undefined) | -12.1 | -2.4 | -2.9 | . | -8.4 | 0.9
S=c1[nH]nc(-c2ccco2)n1/N=C/C(Cl)=C/c1ccccc1 | 2.5 | -68.9 | -7.8 | -22.0 | 82.9* | 2.1
COc1ccccc1N=Cc1nc(-c2ccccc2)oc1OC(C)=O | -6.0 | -2.1 | -0.8 | 44.7 | 1.5 | 10.5
COc1ccccc1NS(=O)(=O)c1cc(NC(=O)C2CCCO2)ccc1C (centres undefined) | 1.4 | . | -1.0 | . | -5.6 | 5.6
COc1cc(C(=O)NCc2nnc(SCC(=O)NC3CCCC3)o2)cc(OC)c1OC | -4.9 | -1.9 | -1.9 | . | 0.8 | 15.6
Cc1cc(C)c(OCC(=O)Nc2ccc(S(=O)(=O)N3CCOCC3)cc2)c(C)c1 | -3.9 | -0.2 | -15.3 | . | -8.1 | 4.0
O=C1NN=C(c2ccc(Cl)cc2)CC1c1c[nH]c2ccccc12 (centres undefined) | -5.9 | 14.5 | -23.7 | 3.5 | -4.3 | 1.7
COc1ccccc1N1CCN(S(=O)(=O)c2c(C(=O)N3CCOCC3)c(C)n(C)c2C)CC1 | 1.8 | -12.8 | -0.7 | . | -12.7 | 7.6
COc1ccc2nc3oc(C(=O)Nc4ccc(OC)c(OC)c4)cc3cc2c1 | 2.8 | 3.1 | 17.5* | 38.9 | -11.8 | -10.0
N#CC1=C(SCC(=O)c2ccc(Br)cc2)NC2=C(C(=O)CCC2)C1c1ccco1 (centres undefined) | . | . | -4.8 | -7.9 | 91.3* | 25.2
COc1ccc(Cl)cc1NC(=O)CN(C)C(=O)/C=C/c1ccco1 | 5.2 | . | 1.8 | . | 11.0 | 11.2
CCc1c(C2(O)CCCCC2)[nH]c2ccc(C(F)(F)F)cc12 | 20.1 | 9.9 | 7.0 | . | 83.9* | -2.8
Cc1ccc(S(=O)(=O)N2CCN(C(=O)COC(=O)c3cnc(C)cn3)CC2)c(C)c1 | -1.3 | -2.5 | -2.0 | . | -6.4 | -0.4

Screens deposited in PubChem BioAssay by several laboratories.
